Screening data: PubChem BioAssay, several laboratories
The entries come from a sample that favours hits as a whole.
CHOP UPR activ: apoptotic UPR (CHOP) activation; hit rate 0.34% among 330,000; CHO-CHOP luciferase reporter, luminescence; percent of tunicamycin response over DMSO baseline; AID 449763; activation, % at 10 µM;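 active means at 10 µM dose, activation of 40% or more, normalized to positive control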
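Dosing – one dose, 10 µM in 0.5% DMSO · System – CHO-CHOP cells, stable luciferase reporter of PERK-eIF2a-CHOP signalling · Input – 500 cells/well · Control set – tunicamycin 10 µg/mL final as positive, DMSO-only wells as negative · Timing – 6 h compound treatment, 37 °C · Measure – % activation vs tunicamycin · Technique – luminescence read with Steady-Glo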
UPR XBP1 act: activators of adaptive arm of unfolded protein response (XBP1); CHO-XBP1 luciferase reporter, IRE1-XBP1 UPR activation, luminescence; percent of tunicamycin response, DMSO as zero; activation, % at 20 µM; hit rate 0.33% among 330,000; AID 463104;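 active means versus positive control, 20 µM dose yields 30% or more activation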
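Material: CHO-XBP1 cells stably carrying IRE1-XBP1-driven luciferase reporter / Amount: 1000 cells per well / Compound: 20 µM, 1% DMSO / Times: 6 h treatment, 37 °C / Detection: luciferase luminescence / Measure: % activation of reporter signal versus tunicamycin and DMSO controls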
697 NFkB inh: inhibitors of the PMA/ionomycin-induced NF-kB reporter in 697 B cells; hit rate 0.33% among 330,000; 697 B-cell NF-kB luciferase reporter, 16 h; inhibition, % at 4 µM; AID 435022; in the data active means inhibition above about 35%
Jurkat NFkB inh: inhibitors of the PMA/ionomycin-induced NF-kB reporter in Jurkat cells. hit rate 0.53% among 330,000. inhibition, % at 4 µM. PMA/ionomycin-induced NF-kB luciferase reporter, luminescence; in the data active means inhibition above about 50%
CHOP inhibitor: blocks CHOP induction under ER stress | hit rate 3.8% among 220,000 | CHO-K1 CHOP-promoter luciferase, tunicamycin-induced, 15-18 h | inhibition, % at 10 µM;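 active means compounds that reduced the stress-induced luciferase reporter signal by more than about 70% of percent inhibition, limit read from the data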
A number is an active result; n = inactive; x = not tested or not shown.

SMILES	CHOP UPR activ	UPR XBP1 act	697 NFkB inh	Jurkat NFkB inh	CHOP inhibitor
CC(Oc1ccccc1F)C(=O)NCCN1CCCCC1 (centres undefined)	n	n	n	n	74
CCOC(=O)/C(C#N)=C1\Nc2ccccc2N=C1N(CC(C)C)CC(C)C	n	n	n	n	76.5
COc1ccc(C(C(=O)NC2CCCCC2)N(C(=O)Cc2c[nH]c3ccccc23)c2ccccc2C)cc1OC (centres undefined)	n	n	n	n	n
O=C(COc1ccccc1Cl)Nc1ccc(S(=O)(=O)Nc2ccccn2)cc1	n	n	n	n	x
Cc1cc(C(=O)c2ccccc2)c(NC(=O)CN2CCOCC2)s1	n	n	n	n	n
COc1cc(OC)c2c(-c3cccc(-c4ccc(O)cc4)c3)cc(=O)oc2c1	n	n	n	x	x
Cc1cccc(OCC(=O)Nc2ccccc2-c2ccccc2)c1	x	x	x	x	85
Cn1c(C(=O)N2CCCC(C(=O)NCCCSC3CCCCC3)C2)cc2sccc21 (centres undefined)	n	n	n	n	73.5
O=C(CCc1ccc(O)cc1)c1c(O)cc(O)cc1O	n	n	n	n	n
CCN1C(=O)CSC1=NC1C2CC3CC(C2)CC1C3 (centres undefined)	n	n	n	n	75.9
CCc1ccn2cc(-c3ccc4c(c3)OCO4)nc2c1	n	n	n	n	77.7
CCN(CC)S(=O)(=O)c1ccc(Cl)c(C(=O)Nc2ccc(Cl)cc2[N+](=O)[O-])c1	n	n	n	n	79.3
O=C(CSc1nnc(Cc2ccccc2)n1Cc1ccco1)NC12CC3CC(CC(C3)C1)C2	n	n	n	n	72
CCCc1cc(-c2n[nH]c(=S)n2C(C)c2ccccc2)cs1 (centres undefined)	n	n	n	n	95.8
CCCCN(CCCC)C1=Nc2ccccc2N/C1=C(/C#N)C(=O)OCC	n	n	n	n	72.1
Cn1c(C(=O)N2CCCC(C(=O)NCc3cccs3)C2)cc2sccc21 (centres undefined)	n	n	n	n	n
CC(C)CC(COCc1cccc(Cl)c1)N1CCN(C(=O)c2ccc(C(F)(F)F)cc2)CCC1=O (centres undefined)	n	n	n	n	77
COc1ccc(Cl)cc1NC(=O)CSc1nnc(COc2ccccc2)n1N	n	n	n	n	n
O=C1c2cccc3c(N4CCCCC4)ccc(c23)C(=O)N1c1ccc(O)cc1	n	n	n	n	106
O=C(Nc1ncc(Cc2cccc(Cl)c2)s1)c1ccc([N+](=O)[O-])cc1	n	n	n	n	76
CCOC(=O)c1[nH]c2cc3c(cc2c1NC(=O)CN1CC(C)CC(C)C1)OCO3 (centres undefined)	n	n	n	n	79.4
CCCCN(C(=S)SC)C1CCS(=O)(=O)C1 (centres undefined)	n	n	n	n	n
Cc1cc(OCC(O)CN2CCc3ccccc3C2)ccc1Cl (centres undefined)	n	n	n	n	x
N#Cc1nc(-c2ccc(F)cc2)oc1NCc1ccco1	n	n	n	n	n
Cc1ccc(NC(=O)Nc2nnc(Cc3ccc([N+](=O)[O-])cc3)s2)cc1	n	n	n	n	76
SMILES	CHOP UPR activ	UPR XBP1 act	697 NFkB inh	Jurkat NFkB inh	CHOP inhibitor
CCOC(=O)c1sc(NC(=O)c2ccc(S(=O)(=O)N3CCCCCC3)cc2)nc1-c1ccccc1	n	n	n	n	n
COc1ccc(-c2ccc3ccccc3n2)cc1OC	n	n	n	n	n
Oc1ccc(N=Nc2ccc3c(c2)OCCO3)c2cccnc12	n	n	n	n	n
COc1ccc(CNCCC(c2ccc(F)cc2)c2ccc(OC(C)C)cc2)cc1OC (centres undefined)	n	n	n	n	82
C=CCN1C(=O)/C(=C\c2ccc(Cl)cc2)N=C1SCC(=O)NCCC	n	n	n	n	76
C/C(=N\NC(=O)c1nnn(-c2nonc2N)c1CSc1ccccc1)c1ccc2c(c1)OCO2	n	n	n	n	x
O=C(Nc1ccc(C(F)(F)F)cc1)c1cnc(N2CCN(c3ccccn3)CC2)c2ccccc12	n	n	n	n	81.2
N#Cc1nc(-c2ccccc2F)oc1NC1CCCCC1	n	n	n	n	80.4
Oc1ccc(-c2nccc(-c3ccc(Cl)cc3Cl)n2)cc1	n	n	n	n	80
C=C(C)CSc1nc(C)c(Cc2ccccc2)c(=O)[nH]1	n	n	n	n	76
CCOC(=O)C1=C(Cc2ccc(OC)cc2)C(=O)c2ccccc2C1=O	x	x	x	x	94.6
Cc1ccc(NC(=O)CS(=O)CC(=O)N(CC(=O)NC(C)(C)C)c2cccc(C)c2C)cc1 (centres undefined)	n	n	n	n	x
CN(c1ccc(O)cc1)c1nc(-c2ccccc2)cs1	x	x	x	x	90
Cc1ccc(Cn2nnc3c(=O)[nH]c(C4CCN(S(=O)(=O)c5ccccc5F)CC4)nc32)cc1	n	n	n	n	x
Cc1nn(-c2ccccc2)c2nc(-c3cccs3)cc(C(=O)NN)c12	n	n	n	n	n
C/C(=N\Nc1ccc(C(=O)c2c(C)cc3ccccn23)cc1[N+](=O)[O-])c1ccc(O)cc1	n	n	n	n	n
O=C(CN(Cc1ccccc1)S(=O)(=O)c1ccccc1)N/N=C/c1ccc2c(c1)OCO2	n	n	n	n	n
O=C(CNc1ccc2ccccc2c1)N/N=C/C=C/c1cccc([N+](=O)[O-])c1	n	n	n	n	89.8
COc1ccccc1NC(=O)Nc1nn(C)c2cccc(OC)c12	n	n	n	n	n
O=c1oc2cc(O)ccc2cc1-c1nc2c(s1)CCc1ccccc1-2	x	x	x	x	82.8
O=C(Cn1c2ccc(F)cc2c2nc3n(c(=O)c21)CCS3)Nc1ccccc1C(F)(F)F	n	n	n	n	78
COc1ccc(-c2nnc(SCC(=O)Nc3cccc(Cl)c3)o2)cc1	n	n	n	n	89
O=C(c1cnc(N2CCN(c3ccccn3)CC2)c2ccccc12)N1CCN(c2cccc(Cl)c2)CC1	n	n	n	n	77.2
CCOCCCN1CN(Cc2ccco2)CNC1=S	n	n	n	n	n
COc1ccc(CCC(C)Nc2cccc(F)c2)cc1 (centres undefined)	n	n	n	n	88
SMILES	CHOP UPR activ	UPR XBP1 act	697 NFkB inh	Jurkat NFkB inh	CHOP inhibitor
CCOc1cc(/C=C2\C(=O)N(c3nc(-c4ccc(Br)cc4)cs3)N=C2c2ccccc2)ccc1O	641.9	98.8	n	n	n
CC1=NN(c2nc(-c3ccc(C)cc3)cs2)C(=O)C1N=Nc1ccc2ccccc2c1 (centres undefined)	n	n	n	n	n
COc1cc(C(c2nnnn2C2CCCC2)N2CCc3ccccc3C2)ccc1O (centres undefined)	n	n	n	n	n
O=C(NNC(=O)c1cc2cc3ccccc3nc2s1)c1ccc(F)cc1	n	n	n	n	88.7
CCc1ccccc1NC(=O)CN(C)C(=O)COC(=O)c1ccco1	n	n	n	n	x
Cc1ccc(S(=O)(=O)N2CCCC2=O)c(C)c1N(C)S(C)(=O)=O	n	n	n	n	x
CCn1c(SCc2cccc(OC)c2)nc2ccccc2c1=O	n	n	n	n	x
N=c1c(S(=O)(=O)c2ccc(Br)cc2)cc2c(=O)n3ccccc3nc2n1C1CCCC1	n	n	n	n	x
N/C(=N\NC(=O)c1cccs1)c1cc2ccccc2oc1=O	n	n	n	n	n
CC(=O)c1c(C(C)=O)c(C)n(-c2nc(-c3ccc(C)c(C)c3)c(C)s2)c1C	n	n	n	n	76
